Measured values taken from ChEMBL document CHEMBL1687874, “Anti-tubercular agents. Part 6: synthesis and antimycobacterial activity of novel arylsulfonamido conjugated oxazolidinones” (Eur J Med Chem, 2011).
pIC50: −log10 of the molar value. ≈ marks a conversion by molar mass, not a printed value.

Key:
[1] = tested on: Mycobacterium tuberculosis; experiment: Antimycobacterial activity against Mycobacterium tuberculosis H37Rv after 3 to 4 weeks by microplate alamar blue assay; format: functional
[2] = Selectivity index, ratio of IC50 for human HFF cells to MIC for Mycobacterium tuberculosis H37Rv; format: functional
In short: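 SI computed as IC50 on HFF cells (24 h MTT) divided by MIC against M. tuberculosis H37Rv (3–4 week microdilution, […]).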

HFF = experiment: Cytotoxicity against human HFF cells after 24 hrs by MTT assay; format: cell-based
In short: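 Human foreskin fibroblasts in DMEM with 10% FCS exposed to test material for 24 h at 37 °C in CO2 incubator. MTT then added, 3 h further at 37 °C. Formazan read at 565 nm; percent cytotoxicity relative to untreated cells, reported as IC50.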

Compound: CN1C(NC[C@H]2CN(c3ccc(N4CCOCC4)c(F)c3)C(=O)O2)=NS(=O)(=O)c2ccccc21
- MIC [1]: > 6.25 µg/mL

Compound: CCN1C(NC[C@H]2CN(c3ccc(N4CCOCC4)c(F)c3)C(=O)O2)=NS(=O)(=O)c2ccccc21
- MIC [1]: > 6.25 µg/mL

Compound: O=C1O[C@@H](CNC2=NS(=O)(=O)c3ccccc3N2c2ccccc2)CN1c1ccc(N2CCOCC2)c(F)c1
- MIC [1]: > 6.25 µg/mL

Compound: CN1C(NC[C@H]2CN(c3ccc(N4CCSCC4)c(F)c3)C(=O)O2)=NS(=O)(=O)c2ccccc21
- MIC [1]: > 6.25 µg/mL

Compound: CCN1C(NC[C@H]2CN(c3ccc(N4CCSCC4)c(F)c3)C(=O)O2)=NS(=O)(=O)c2ccccc21
- MIC [1]: > 6.25 µg/mL

Compound: O=C1O[C@@H](CNC2=NS(=O)(=O)c3ccccc3N2c2ccccc2)CN1c1ccc(N2CCSCC2)c(F)c1
- MIC [1]: > 6.25 µg/mL

Compound: O=C1O[C@@H](CNS(=O)(=O)c2ccccc2)CN1c1ccc(N2CCOCC2)c(F)c1
- MIC [1]: > 6.25 µg/mL

Compound: O=C1O[C@@H](CNS(=O)(=O)c2ccc(Cl)cc2)CN1c1ccc(N2CCOCC2)c(F)c1
- MIC [1]: > 6.25 µg/mL

Compound: O=C1O[C@@H](CNS(=O)(=O)c2ccc(F)cc2)CN1c1ccc(N2CCOCC2)c(F)c1
- Selectivity Index [2]: >100
- pIC50 (HFF): < 4.00
- MIC [1]: 1 µg/mL (≈ 2.21 µM)

Compound: Cc1ccc(S(=O)(=O)NC[C@H]2CN(c3ccc(N4CCOCC4)c(F)c3)C(=O)O2)cc1
- MIC [1]: > 6.25 µg/mL

Compound: CC(=O)NC[C@H]1CN(c2ccc(N3CCN(C4=NS(=O)(=O)c5ccccc5N4C)CC3)c(F)c2)C(=O)O1
- Selectivity Index [2]: >100
- pIC50 (HFF): < 4.00
- MIC [1]: 1 µg/mL (≈ 1.88 µM)

Compound: CCN1C(N2CCN(c3ccc(N4C[C@H](CNC(C)=O)OC4=O)cc3F)CC2)=NS(=O)(=O)c2ccccc21
- Selectivity Index [2]: >50
- pIC50 (HFF): < 4.30
- MIC [1]: 1 µg/mL (≈ 1.84 µM)

Compound: CC(=O)NC[C@H]1CN(c2ccc(N3CCN(C4=NS(=O)(=O)c5ccccc5N4c4ccccc4)CC3)c(F)c2)C(=O)O1
- Selectivity Index [2]: >8
- pIC50 (HFF): < 4.30
- MIC [1]: 6.25 µg/mL (≈ 10.5 µM)

Compound: CN1C(NC[C@H]2CN(c3ccc(N4CCN(C(=O)/C=C/c5ccc(-c6ccc(Cl)cc6)o5)CC4)c(F)c3)C(=O)O2)=NS(=O)(=O)c2ccccc21
- MIC [1]: > 6.25 µg/mL

Compound: CCN1C(NC[C@H]2CN(c3ccc(N4CCN(C(=O)/C=C/c5ccc(-c6ccc(Cl)cc6)o5)CC4)c(F)c3)C(=O)O2)=NS(=O)(=O)c2ccccc21
- MIC [1]: > 6.25 µg/mL

Compound: O=C(/C=C/c1ccc(-c2ccc(Cl)cc2)o1)N1CCN(c2ccc(N3C[C@H](CNC4=NS(=O)(=O)c5ccccc5N4c4ccccc4)OC3=O)cc2F)CC1
- MIC [1]: > 6.25 µg/mL

Compound: CC(=O)NC[C@H]1CN(c2ccc(N3CCOCC3)c(F)c2)C(=O)O1 [LINEZOLID]
- MIC [1]: 2 µg/mL (≈ 5.93 µM)

Compound: CO[C@H]1/C=C/O[C@@]2(C)Oc3c(C)c(O)c4c(O)c(c(/C=N/N5CCN(C)CC5)c(O)c4c3C2=O)NC(=O)/C(C)=C\C=C\[C@H](C)[C@H](O)[C@@H](C)[C@@H](O)[C@@H](C)[C@H](OC(C)=O)[C@@H]1C [RIFAMPIN]
- MIC [1]: 0.12 µg/mL (≈ 0.146 µM)
